Reference: ChEMBL document CHEMBL1152423, “Development of N-[11C]methylamino 4-hydroxy-2(1H)-quinolone derivatives as PET radioligands for the glycine-binding site of NMDA receptors” (Bioorg Med Chem, 2009)
Activity calls are given as the source filed them. No cut-off for these calls is given here.

How the values were obtained:
Glutamate NMDA receptor [1] = assay: Binding affinity to glycine binding site of NMDA receptor in rat brain; type: tissue-based
[2] = Plasma protein binding in rat at 0.67 to 0.89 […] after 30 mins by ultrafiltration; type: ADME, cell-free; conditions: read-out: PPB (converted)
Procedure, shortened: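 Rat serum was diluted 10-fold in 66 mM phosphate buffer (pH 7.4) containing [11C]radioligand (0.67–0.89 MBq) and incubated 30 min at 30 °C. It was then ultrafiltered by centrifugation at 2000 rpm for 15 min. Radioactivity in whole plasma and in filtrate was counted to give % bound (mean, n=3).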

Blood [3] = assay: Biodistribution in ddY mouse blood assessed per gram of tissue at 7.4 MBq, iv after 30 mins by gamma counting; type: ADME, organism-based; conditions: in vivo, 0.5 h
Procedure, shortened: (§1)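 ddY mice (35–45 g) received about 7.4 MBq of [11C]radioligand in 0.2 ml into the tail vein and were decapitated at 1 or 30 min. Blood, cerebrum and cerebellum were gamma-counted with decay correction and expressed as % injected dose/g; tissue/blood ratios were derived. n=3 or 5.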

[4] = Biodistribution in ddY mouse cerebrum assessed per gram of tissue at 7.4 MBq, iv after 30 mins by gamma counting; type: ADME, organism-based; conditions: in vivo, 0.5 h; procedure, shortened: as §1
Cerebellum [5] = assay: Biodistribution in ddY mouse cerebellum assessed per gram of tissue at 7.4 MBq, iv after 30 mins by gamma counting; type: ADME, organism-based; conditions: in vivo, 0.5 h; procedure, shortened: as §1
[6] = Ratio of drug level in cerebrum to blood of ddY mouse at 7.4 MBq, iv after 30 mins; type: ADME, organism-based; procedure, shortened: as §1
[7] = Ratio of drug level in cerebellum to blood of ddY mouse at 7.4 MBq, iv after 30 mins; type: ADME, organism-based; procedure, shortened: as §1
Blood [8] = assay: Biodistribution in mouse blood assessed per gram of tissue at 7.4 MBq, iv after 1 min by gamma counting; type: ADME, organism-based; conditions: in vivo
[9] = Biodistribution in mouse cerebrum assessed per gram of tissue at 7.4 MBq, iv after 1 min by gamma counting; type: ADME, organism-based; conditions: in vivo
Cerebellum [10] = assay: Biodistribution in mouse cerebellum assessed per gram of tissue at 7.4 MBq, iv after 1 min by gamma counting; type: ADME, organism-based; conditions: in vivo
[11] = Ratio of drug level in cerebrum to blood of mouse at 7.4 MBq, iv after 1 min; type: ADME, organism-based
Procedure, shortened: (§2)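 ddY mice (35–45 g) received ca. 7.4 MBq ¹¹C-labelled ligand (0.2 ml) by tail-vein injection and were decapitated at 1 min. Cerebrum and cerebellum were dissected, and radioactivity was gamma-counted with decay correction and expressed as % injected dose per gram tissue. The value is the tissue-to-blood ratio of % dose/g.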

[12] = Ratio of drug level in cerebellum to blood of mouse at 7.4 MBq, iv after 1 min; type: ADME, organism-based; procedure, shortened: as §2
Glutamate NMDA receptor [13] = assay: Displacement of [3H]MDL-105519 from glycine binding site of NMDA receptor in rat cortical membrane by liquid scintillation counting; type: cell membranes
Procedure, shortened: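 Washed rat cortical membranes in 50 mM Tris–HCl (pH 8.0) were incubated 45 min at 4 °C with [3H]MDL-105,519 (2 nM) plus buffer or displacer. Nonspecific binding was defined with excess unlabeled glycine. Samples were filtered on GF/B, washed three times with ice-cold buffer, and counted by liquid scintillation. Ki came from three determinations, each in triplicate.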

[14] = target: T1, Glutamate NMDA receptor (Rattus norvegicus) (UniProt P35439+Q00959+Q00960+Q00961+Q62645+Q8VHN2+Q9R1M7); assay: Binding affinity to glycine binding site of NMDA receptor in hippocampus of rat brain by autoradiography; type: tissue-based; conditions: tested as the 11C-labelled form
Procedure, shortened: (§3)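 Rat brain sagittal sections were preincubated 30 min at 25 °C in 50 mM Tris–HCl (pH 7.4), then incubated 30 min at 25 °C with the [11C]radioligand (1.59–2.13 nM). Sections were rinsed twice for 3 min in cold buffer, dipped in cold water, dried, and exposed to imaging plates for 60 min. Nonspecific binding was taken with the corresponding unlabeled ligand; specific binding is given per region.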

[15] = target: T1, Glutamate NMDA receptor (Rattus norvegicus); assay: Binding affinity to glycine binding site of NMDA receptor in cerebral cortex of rat brain by autoradiography; type: tissue-based; conditions: tested as the 11C-labelled form; procedure, shortened: as §3
[16] = target: T1, Glutamate NMDA receptor (Rattus norvegicus); assay: Binding affinity to glycine binding site of NMDA receptor in thalamus of rat brain by autoradiography; type: tissue-based; conditions: tested as the 11C-labelled form; procedure, shortened: as §3
[17] = target: T1, Glutamate NMDA receptor (Rattus norvegicus); assay: Binding affinity to glycine binding site of NMDA receptor in striatum of rat brain by autoradiography; type: tissue-based; conditions: tested as the 11C-labelled form; procedure, shortened: as §3
[18] = target: T1, Glutamate NMDA receptor (Rattus norvegicus); assay: Binding affinity to glycine binding site of NMDA receptor in cerebellum of rat brain by autoradiography; type: tissue-based; conditions: tested as the 11C-labelled form; procedure, shortened: as §3
[19] = target: T1, Glutamate NMDA receptor (Rattus norvegicus); assay: Binding affinity to glycine binding site of NMDA receptor in hippocampus of rat brain by autoradiography in presence of glycine; type: tissue-based; conditions: tested as the 11C-labelled form
Procedure, shortened: (§4)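 Hippocampal binding on rat brain slices: 30 min at 25 °C in 50 mM Tris–HCl (pH 7.4) with [11C]radioligand (1.59–2.13 nM), with or without a glycine-site drug (agonists at 1 mM). Slices were rinsed, dried and exposed to imaging plates for 60 min. PSL with drug was divided by PSL without drug to give % total binding, averaged over at least triplicate sections from three animals.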

[20] = target: T1, Glutamate NMDA receptor (Rattus norvegicus); assay: Binding affinity to glycine binding site of NMDA receptor in hippocampus of rat brain by autoradiography in presence of glycine-site agonist D-serine; type: tissue-based; conditions: tested as the 11C-labelled form; procedure, shortened: as §4
[21] = target: T1, Glutamate NMDA receptor (Rattus norvegicus); assay: Binding affinity to glycine binding site of NMDA receptor in hippocampus of rat brain by autoradiography in presence of glycine-site antagonist L-703717; type: tissue-based; conditions: tested as the 11C-labelled form; procedure, shortened: as §4
[22] = target: T1, Glutamate NMDA receptor (Rattus norvegicus); assay: Binding affinity to glycine binding site of NMDA receptor in hippocampus of rat brain by autoradiography in presence of glycine-site antagonist methoxy-MDL-104653; type: tissue-based; conditions: tested as the 11C-labelled form; procedure, shortened: as §4
[23] = target: T1, Glutamate NMDA receptor (Rattus norvegicus); assay: Binding affinity to glycine binding site of NMDA receptor in hippocampus of rat brain by autoradiography in presence of glycine-site antagonist MDL-105519; type: tissue-based; conditions: tested as the 11C-labelled form; procedure, shortened: as §4
Blood [24] = assay: Biodistribution in ddY mouse blood assessed per gram of tissue at 7.4 MBq, iv after 1 min by gamma counting; type: ADME, organism-based; conditions: in vivo; procedure, shortened: as §1
[25] = Biodistribution in ddY mouse cerebrum assessed per gram of tissue at 7.4 MBq, iv after 1 min by gamma counting; type: ADME, organism-based; conditions: in vivo; procedure, shortened: as §1
Cerebellum [26] = assay: Biodistribution in ddY mouse cerebellum assessed per gram of tissue at 7.4 MBq, iv after 1 min by gamma counting; type: ADME, organism-based; conditions: in vivo; procedure, shortened: as §1
[27] = Ratio of drug level in cerebrum to blood of ddY mouse at 7.4 MBq, iv after 1 min; type: ADME, organism-based; procedure, shortened: as §1
[28] = Ratio of drug level in cerebellum to blood of ddY mouse at 7.4 MBq, iv after 1 min; type: ADME, organism-based; procedure, shortened: as §1

CCc1cc(Cl)cc2[nH]c(=O)c(-c3cccc(OC)c3)c(O)c12
Ki (Glutamate NMDA receptor [1]): 0.0072 µM | fraction unbound at 0.5 h [2]: 0.06

[11CH3]Oc1ccc(Cc2cccc(-c3c(O)c4ccc(Cl)cc4[nH]c3=O)c2)cc1
Drug uptake (Blood [3]): 3.46 %ID/g | Drug uptake [4]: 0.2 %ID/g | Drug uptake (Cerebellum [5]): 0.24 %ID/g | Kp at 0.5 h [6]: 0.051 | Kp at 0.5 h [7]: 0.068 | Drug uptake (Blood [8]): 8.37 %ID | Drug uptake [9]: 0.32 %ID | Drug uptake (Cerebellum [10]): 0.36 %ID | Kp at 1 min [11]: 0.038 | Kp at 1 min [12]: 0.043

CCc1cc(Cl)cc2[nH]c(=O)c(-c3cccc(NC)c3)c(O)c12
Ki (Glutamate NMDA receptor [13]): 0.0118 µM | Activity [14]: 89% | Activity [15]: Active | Activity [16]: Active | Activity [17]: Active | Activity [18]: 75% | Activity [19]: 59% | Activity [20]: 59% | Activity [21]: 64% | Activity [22]: 64% | Activity [23]: 64%

CNc1cc(Cl)cc2[nH]c(=O)c(-c3cccc(OC)c3)c(O)c12
Ki (Glutamate NMDA receptor [13]): 0.715 µM

[11CH3]Nc1ccc(Cc2cccc(-c3c(O)c4ccc(Cl)cc4[nH]c3=O)c2)cc1
Drug uptake (Blood [24]): 13.08 %ID | Drug uptake [25]: 0.4 %ID | Drug uptake (Cerebellum [26]): 0.48 %ID | Drug uptake (Blood [3]): 3.93 %ID/g | Drug uptake [4]: 0.17 %ID/g | Drug uptake (Cerebellum [5]): 0.23 %ID/g | Kp at 1 min [27]: 0.031 | Kp at 1 min [28]: 0.037 | Kp at 0.5 h [6]: 0.043 | Kp at 0.5 h [7]: 0.058

COc1cccc(-c2c(O)c3c(N(C)C)cc(Cl)cc3[nH]c2=O)c1
Ki (Glutamate NMDA receptor [13]): 0.566 µM

CCc1cc(Cl)cc2[nH]c(=O)c(-c3cccc(N(C)C)c3)c(O)c12
Ki (Glutamate NMDA receptor [13]): 0.0343 µM

CCc1cc(Cl)cc2[nH]c(=O)c(-c3cccc(O[11CH3])c3)c(O)c12
Drug uptake (Blood [24]): 29.16 %ID | Drug uptake [25]: 0.5 %ID | Drug uptake (Cerebellum [26]): 0.72 %ID | Drug uptake (Blood [3]): 10.66 %ID/g | Drug uptake [4]: 0.32 %ID/g | Drug uptake (Cerebellum [5]): 0.44 %ID/g | Kp at 1 min [27]: 0.018 | Kp at 1 min [28]: 0.026 | Kp at 0.5 h [6]: 0.03 | Kp at 0.5 h [7]: 0.042
